Calls of active or inactive are those of the source. The rule behind the calls is not given here.

This note sets out measurements from ChEMBL document CHEMBL2311383, “Discovery of piperazin-1-ylpyridazine-based potent and selective stearoyl-CoA desaturase-1 inhibitors for the treatment of obesity and metabolic syndrome” (J Med Chem, 2013).

Series [1] deals with Acyl-CoA (8-3)-desaturase (Rattus norvegicus) (UniProt Q920R3). The series is described as follows: Inhibition of delta5 desaturase in Sprague-Dawley rat liver microsome at 10 uM. It counts as microsomes.
Series [2] concerns the target Acyl-CoA 6-desaturase (Rattus norvegicus) (UniProt Q9Z122). The series is described as follows: Inhibition of delta6 desaturase in Sprague-Dawley rat liver microsome using cis,cis-9,12-octadecadienoic acid substrate at 10 uM.
A further series has as its target T1, Stearoyl-CoA desaturase (Homo sapiens, UniProt O00767).
T1 sequence (O00767 whole entry): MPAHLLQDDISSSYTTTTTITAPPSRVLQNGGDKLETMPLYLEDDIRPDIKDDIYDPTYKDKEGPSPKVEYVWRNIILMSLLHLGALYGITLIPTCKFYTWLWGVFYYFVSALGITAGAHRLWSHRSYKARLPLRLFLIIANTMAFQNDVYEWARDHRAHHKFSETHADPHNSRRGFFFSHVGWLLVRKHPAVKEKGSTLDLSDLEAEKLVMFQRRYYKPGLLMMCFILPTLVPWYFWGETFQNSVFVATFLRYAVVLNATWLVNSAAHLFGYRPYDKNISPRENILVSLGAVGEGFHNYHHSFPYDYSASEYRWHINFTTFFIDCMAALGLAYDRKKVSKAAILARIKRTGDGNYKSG
Description: Inhibition of SCD1 in human HepG2 cells using [14C]-stearate substrate assessed as decreased production of [14C]-oleic acid after 24 hrs. In kind it is cell-based.

The target in another series is T2, Acyl-CoA desaturase 1 (Mus musculus, UniProt P13516).
T2 sequence (P13516 whole entry): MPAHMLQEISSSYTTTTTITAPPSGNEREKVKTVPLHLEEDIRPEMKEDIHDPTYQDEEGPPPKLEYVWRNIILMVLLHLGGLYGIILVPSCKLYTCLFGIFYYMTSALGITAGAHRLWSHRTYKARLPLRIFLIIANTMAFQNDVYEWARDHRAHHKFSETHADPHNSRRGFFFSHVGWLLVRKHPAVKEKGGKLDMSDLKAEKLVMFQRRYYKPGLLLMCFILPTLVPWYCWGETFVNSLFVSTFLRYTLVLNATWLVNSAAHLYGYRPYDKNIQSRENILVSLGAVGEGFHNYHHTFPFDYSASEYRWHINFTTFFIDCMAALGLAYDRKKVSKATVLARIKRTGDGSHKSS
The series is described as follows: Inhibition of SCD1 in ICR mouse liver microsome using [9,10 3H]- stearoyl-Coenzyme A substrate assessed as decreased production of tritiated water after 20 min by scintillation counting analysis. In general terms: Microsomes from liver hold many membrane-bound enzymes, among them those of drug oxidation.

In series [3] the test system is Rattus norvegicus. The series is described as follows: In vivo inhibition of SCD1 in Lewis rat liver microsome at 1 mg/kg, po after 4 hrs.
Series [4] is described as follows: Apparent permeability from apical to basolateral side in human Caco2 cells. In kind it is ADME, cell-based. The note with it: Caco-2. Summed up:
(§1)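 Caco-2 monolayers; apparent permeability a-to-b and b-to-a reported in 10⁻⁶ cm/s.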
For orientation: Caco-2 cells form a polarised layer with tight junctions and transporters.

The nature of series [5]: Apparent permeability from basolateral to apical side in human Caco2 cells. The note with it: Caco-2. It counts as ADME, cell-based. The essentials: as §1
Series [6] is described as follows: Metabolic stability in rat liver microsome after 30 mins by LC/MS/MS analysis. In kind it is ADME. The conditions noted are these: liver microsomes, read-out: Stability. The essentials: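 Compound incubated 30 min with rat liver microsomes; percent parent remaining by LC/MS/MS.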
Series [7] in a line: Half life in Lewis rat at 3 mg/kg, iv. In kind it is ADME, organism-based. Also on record: dose 3 mg/kg, route intravenous. The conditions noted are these: in vivo. Summed up: (§2)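 Lewis rats, IV 3 mg/kg and PO 10 mg/kg unless otherwise stated (some at PO 5 mg/kg, IV 1 mg/kg, or IV 1/PO 2 mg/kg). At least two rats IV, three rats PO, averaged. Plasma t1/2 (h), AUC 0–∞ (μM·h), Vss (L/kg), clearance ((L/h)/kg), Cmax (μM), Tmax (h), oral bioavailability (%).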

Series [8] can be described thus: Oral bioavailability in Lewis rat at 10 mg/kg. It counts as ADME, organism-based. The conditions noted are these: in vivo. Summed up: as §2
The subject of series [9] is Rattus norvegicus. Description: In vivo inhibition of SCD1 in Lewis rat liver microsome at 15 mg/kg, ip administered qd for 2 days. The note with it: 48 h, route intraperitoneal. It counts as functional. The essentials: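 Lewis rats fed high-carbohydrate diet for one week, fasted 4 h, then dosed orally (0.1–1 mg/kg in 0.2% Tween 20/1% CMC; n = 4), killed 4 h later; ip arm 15 mg/kg once daily for two days. Liver microsomes prepared, SCD1 activity measured by tritiated water release from [9,10-3H]stearoyl-CoA. Mean ± SD of at least four rats.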

A short description of series [10]: Cmax in Lewis rat at 10 mg/kg, po. It counts as ADME, organism-based. Details: dose 10 mg/kg, route oral. The conditions noted are these: in vivo. The essentials:
as §2

Series [11] in a line: Volume of distribution at steady state in Lewis rat at 3 mg/kg, iv. It counts as ADME, organism-based. Also on record: dose 3 mg/kg, route intravenous. The conditions noted are these: in vivo, read-out: Vdss. Summed up:
as §2

The nature of series [12]: Tmax in Lewis rat at 10 mg/kg, po. It counts as ADME, organism-based. Also on record: dose 10 mg/kg, route oral. The conditions noted are these: in vivo. Summed up: as §2
The nature of series [13]: Clearance in Lewis rat at 3 mg/kg, iv. Details: dose 3 mg/kg, route intravenous. In kind it is ADME, organism-based. The note with it: in vivo. Summed up: as §2

Acyl-CoA (8-3)-desaturase (Rattus norvegicus), sequence (Q920R3 whole entry, looked up): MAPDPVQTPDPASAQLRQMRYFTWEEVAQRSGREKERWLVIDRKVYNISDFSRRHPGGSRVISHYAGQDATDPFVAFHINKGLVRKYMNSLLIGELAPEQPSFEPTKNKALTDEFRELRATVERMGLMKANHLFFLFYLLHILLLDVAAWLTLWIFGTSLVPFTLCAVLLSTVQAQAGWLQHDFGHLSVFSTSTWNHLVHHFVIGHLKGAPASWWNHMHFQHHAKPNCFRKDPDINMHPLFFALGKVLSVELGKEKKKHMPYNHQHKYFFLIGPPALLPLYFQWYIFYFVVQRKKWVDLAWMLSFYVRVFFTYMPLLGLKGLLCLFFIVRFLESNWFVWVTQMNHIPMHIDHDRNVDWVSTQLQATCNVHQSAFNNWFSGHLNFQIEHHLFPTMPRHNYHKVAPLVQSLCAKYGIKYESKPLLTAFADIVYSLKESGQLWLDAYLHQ
Acyl-CoA 6-desaturase (Rattus norvegicus), sequence (Q9Z122 whole entry, looked up): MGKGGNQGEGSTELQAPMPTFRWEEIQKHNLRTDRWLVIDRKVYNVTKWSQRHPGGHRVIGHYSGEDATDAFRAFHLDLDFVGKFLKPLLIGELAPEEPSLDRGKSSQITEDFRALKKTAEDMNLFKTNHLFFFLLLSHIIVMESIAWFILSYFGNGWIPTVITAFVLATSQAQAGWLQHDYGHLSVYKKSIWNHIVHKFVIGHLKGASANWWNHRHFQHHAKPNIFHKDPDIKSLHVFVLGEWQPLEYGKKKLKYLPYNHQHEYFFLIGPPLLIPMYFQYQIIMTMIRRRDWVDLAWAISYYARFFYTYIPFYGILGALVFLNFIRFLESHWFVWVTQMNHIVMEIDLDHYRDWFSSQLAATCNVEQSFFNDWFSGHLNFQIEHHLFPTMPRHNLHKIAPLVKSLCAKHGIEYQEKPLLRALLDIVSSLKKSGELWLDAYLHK

The IC50 is the concentration that inhibits the measured activity by half. For `CC(C(=O)N1CCN(c2ccc(C(=O)NCCC3CC3)nn2)CC1)(C(F)(F)F)C(F)(F)F`, the inhibition result in series [1] and in series [2] was “inactive” throughout. Also, the results for the 50% inhibitory concentration (IC50) on Stearoyl-CoA desaturase and on Acyl-CoA desaturase 1 were 0.119 µM and 0.113 µM, respectively.

A word on the Papp A→B: it is the apparent permeability from the apical to the basolateral side of a cell layer. The Papp B→A is how fast a substance crosses the layer from the basolateral side. Consider `O=C(Nc1ccc(Cl)cc1)c1ccc(N2CCN(C(=O)c3ccccc3C(F)(F)F)CC2)nn1`, for which the inhibition result in [1] and in series [2] was “inactive” in each case. In addition, the inhibition result with Rattus norvegicus [3] was “Active”. For the same molecule, the Papp A→B in [4] was 2 ×10⁻⁶ cm/s. Moreover, the Papp B→A in series [5] was 2 ×10⁻⁶ cm/s. Also, the IC50 on Acyl-CoA desaturase 1 was 0.007 µM. Further, in series [6], the remaining at 0.5 h was determined as 65%.

As usually defined, the half-life is how long it takes for the measured level to halve. A higher half-life goes with slow loss. What is called bioavailability is dose-corrected exposure relative to a reference, in per cent. Lower therefore signals little systemic uptake. The inhibition in vivo is the relative decrease from the control value, in per cent. A high value points to a strong effect. As a reminder, the Cmax is the peak of the concentration-time curve. What is called Tmax is the time at which the peak concentration occurs. As a reminder, the clearance is the volume of plasma or blood freed of the substance per unit of time. A higher clearance goes with efficient removal. Turning to `O=C(CNC(=O)c1ccc(N2CCN(C(=O)c3ccccc3C(F)(F)F)CC2)nn1)c1ccccc1`, the inhibition result in [1] and in [2] was “inactive” each time. Further, the half-life in series [7] is 1.8 h. Besides, in [4], the Papp A→B is 22 ×10⁻⁶ cm/s. The Papp B→A in series [5] was 23 ×10⁻⁶ cm/s. For the same molecule, the bioavailability in series [8] worked out at 42%. Also, in the series on Rattus norvegicus [9], the inhibition in vivo at 15 mg/kg is more than 60%. This molecule also gave a Cmax in series [10] of 1900 nM. For the same molecule, on Acyl-CoA desaturase 1, the IC50 turned out to be 0.042 µM. For the same molecule, in series [11], the Vd worked out at 0.7 L/kg. The Tmax in series [12] was 3.3 h. The molecule also gave a clearance in series [13] of 4.67 mL/min/kg. Besides, in [6], the remaining at 0.5 h stood at 63%.

With `O=C(NCCC1CC1)c1ccc(N2CCN(C(=O)c3cnc(Cl)nc3C(F)(F)F)CC2)nn1`, the inhibition entry in series [1] and in series [2] was “inactive” each time. In addition, the IC50 was determined as 5.87 µM on Stearoyl-CoA desaturase and 0.321 µM at Acyl-CoA desaturase 1.

For the molecule `Cc1cc(C(=O)N2CCN(c3ccc(C(=O)NCCC4CC4)nn3)CC2)c(C(F)(F)F)o1`, the inhibition result in series [1] and in series [2] was “inactive” throughout. Moreover, the Papp A→B in series [4] is 21 ×10⁻⁶ cm/s. Further, in series [5], the Papp B→A was determined as 21 ×10⁻⁶ cm/s. Moreover, the IC50 was 0.062 µM on Stearoyl-CoA desaturase and 0.072 µM at Acyl-CoA desaturase 1. Besides, in the series on Rattus norvegicus [9], the inhibition in vivo at 15 mg/kg is less than 30%. Also, the remaining at 0.5 h in series [6] was determined as 36%.
